In ChEMBL document CHEMBL1131064, “Design, synthesis, and anticonvulsant activity of 1-(pyrid-3-ylsulfonamido)-2-nitroethylenes” (J Med Chem, 1998):
One block for each compound: values may come before it.

How the values were obtained:
Mus musculus [1] = species on record: Mus musculus; test: Tested for anticonvulsant activity by measuring rate of mice protected against electric shock applied at 0.5 hr after injection in maximal electroshock seizure (MES) test; out of 6; assay type: functional
In short: (§1)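 Screen in male OF-1 mice (22-25 g), groups of six or seven, given 30 mg/kg ip at 10 mL/kg. Corneal electroshock (50 mA, 60 Hz, 0.2 s) was applied 0.5 or 3 h post-injection. Protection was scored as abolition of hind limb tonic extension and reported as the rate of protected mice.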

[2] = Partition coefficient (logP); assay type: physicochemical; conditions: octanol/water
In short: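 log P obtained by extrapolation from RP-HPLC log k′. The basis is a correlation of log k′ with shake-flask log P in 1-octanol/phosphate buffer pH 7.40, built from reference compounds.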

Mus musculus [3] = species on record: Mus musculus; test: Tested for anticonvulsant activity by measuring rate of mice protected against electric shock applied at 3 hr after injection in maximal electroshock seizure (MES) test; out of 7; assay type: functional; in short: as §1
Rattus norvegicus = test: Urinary volume excreted over 4 hr by rats after oral administration of 30 mg/kg; assay type: functional, Urine
In short: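 Male Wistar rats (193-229 g) were dosed orally with 30 mg/kg in 0.9% NaCl/0.1% methocel at 40 mL/kg; three rats shared a metabolism cage. Urine was collected over 4 h and expressed as mL/kg.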

Mus musculus [4] = species on record: Mus musculus; test: Tested for anticonvulsant activity by measuring rate of mice protected against electric shock applied at 3 h after injection in maximal electroshock seizure (MES) test; out of 6; assay type: functional; in short: as §1
[5] = Partition coefficient in 1-octanol phosphate buffer at pH 7.40; assay type: physicochemical; conditions: pH 7.4
In short: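 Shake-flask partition between 1-octanol and phosphate buffer at pH 7.40.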

Mus musculus [6] = test: Tested for anticonvulsant activity by measuring its ability to protect against NMDLA(340 mg/kg) induced convulsions at the time of peak effect of 2 hr.; assay type: functional
In short: (§2)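 OF-1 male mice, eight per group, were given compound ip at up to 100 mg/kg. At the MES time of peak effect, a convulsant in 0.9% NaCl was injected sc; bicuculline was dissolved in warmed 0.1 N HCl/0.9% NaCl and used within 30 min. ED50 with 95% CI was computed by Litchfield–Wilcoxon.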

Mus musculus [7] = test: Tested for anticonvulsant activity by measuring its ability to protect against strychnine(1.2 mg/kg) induced convulsions at the time of peak effect of 2 hr; assay type: functional; in short: as §2
Mus musculus [8] = species on record: Mus musculus; test: Tested for anticonvulsant activity by measuring its ability to protect against electric shock in maximal electroshock seizure (MES) test at the time of peak effect of 2 hr
Mus musculus [9] = test: Tested for anticonvulsant activity by measuring its ability to protect against bicuculline (2.7 mg/kg) induced convulsions at the time of peak effect of 2 hr.; assay type: functional; in short: as §2
Mus musculus [10] = test: Tested for anticonvulsant activity by measuring its ability to protect against pentetrazole (85 mg/kg) induced convulsions at the time of peak effect of 2 hr.; assay type: functional
In short: (§3)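 Groups of eight male OF-1 mice (22-25 g) received the test compound ip (10 mL/kg) at doses up to 100 mg/kg. At the MES-derived time of peak effect, pentetrazole 85 mg/kg in 0.9% NaCl was given sc and protection against convulsions recorded. ED50 and 95% confidence intervals were computed by Litchfield–Wilcoxon.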

Mus musculus [11] = test: Tested for anticonvulsant activity by measuring its ability to protect against bicuculline (2.7 mg/kg) induced convulsions at the time of peak effect of 4h.; assay type: functional
Mus musculus [12] = species on record: Mus musculus; test: Tested for anticonvulsant activity by measuring its ability to protect against electric shock in maximal electroshock seizure (MES) test at the time of peak effect of 4 hr; assay type: functional
Mus musculus [13] = test: Tested for anticonvulsant activity by measuring its ability to protect against pentetrazole (85 mg/kg) induced convulsions at the time of peak effect of 4h.; assay type: functional; in short: as §3
Mus musculus [14] = test: Tested for anticonvulsant activity by measuring its ability to protect against NMDLA(340 mg/kg) induced convulsions at the time of peak effect of 4h.; assay type: functional
Mus musculus [15] = test: Tested for anticonvulsant activity by measuring its ability to protect against strychnine(1.2 mg/kg) induced convulsions at the time of peak effect of 4 hr; assay type: functional
[16] = Neurotoxicity was evaluated at a time of peak effect of 4 hr; assay type: toxicity; conditions: mouse
[17] = Neurotoxicity was evaluated at a time of peak effect of 3h; assay type: toxicity; conditions: mouse
Mus musculus [18] = test: Tested for anticonvulsant activity by measuring its ability to protect against NMDLA(340 mg/kg) induced convulsions at the time of peak effect of 3h.; assay type: functional; in short: as §2
Mus musculus [19] = test: Tested for anticonvulsant activity by measuring its ability to protect against bicuculline (2.7 mg/kg) induced convulsions at the time of peak effect of 3h.; assay type: functional
In short: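 Male OF-1 mice (22-25 g), eight per group, given the test compound ip (10 mL/kg) at doses up to 100 mg/kg. Bicuculline 2.70 mg/kg, dissolved in warmed 0.1 N HCl plus 0.9% NaCl (10 mL/kg) and used within 30 min, was injected sc at the MES time of peak effect. Protection scored; ED50 with 95% CI by Litchfield–Wilcoxon.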

Mus musculus [20] = test: Tested for anticonvulsant activity by measuring its ability to protect against pentetrazole (85 mg/kg) induced convulsions at the time of peak effect of 3h.; assay type: functional; in short: as §2
Mus musculus [21] = species on record: Mus musculus; test: Tested for anticonvulsant activity by measuring its ability to protect against electric shock in maximal electroshock seizure (MES) test at the time of peak effect of 3h; assay type: functional
In short: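 Male OF-1 mice (22-25 g) were dosed ip at 10 mL/kg and tested at the peak-effect time. Corneal electroshock was 50 mA, 60 Hz, 0.2 s; protection meant abolition of hind limb tonic extension. Groups of eight mice received varying doses. ED50 with 95% CI was computed by Litchfield–Wilcoxon.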

Mus musculus [22] = test: Tested for anticonvulsant activity by measuring its ability to protect against strychnine(1.2 mg/kg) induced convulsions at the time of peak effect of 3h; assay type: functional; in short: as §2

logP [2]: 2.27
SMILES: O=[N+]([O-])/C=C(\NC1CCCCCCC1)NS(=O)(=O)c1cnccc1NC1CCCCC1
No. of mice protected (Mus musculus [1]): 2
No. of mice protected (Mus musculus [3]): 4
Diuresis (Rattus norvegicus): 21 mL/kg

logP [2]: 1.99
SMILES: O=[N+]([O-])/C=C(\NC1CCCCC1)NS(=O)(=O)c1cnccc1NC1CCCCCC1
No. of mice protected (Mus musculus [1]): 1
Diuresis (Rattus norvegicus): 18 mL/kg
No. of mice protected (Mus musculus [4]): 5

logP [2]: 1.67
SMILES: O=[N+]([O-])/C=C(\NC1CCCCC1)NS(=O)(=O)c1cnccc1NC1CCCCC1
No. of mice protected (Mus musculus [1]): 0
No. of mice protected (Mus musculus [3]): 4
Diuresis (Rattus norvegicus): 20 mL/kg

SMILES: Cc1cccc(Nc2ccncc2S(=O)(=O)NC(=O)NC(C)C)c1 [TORSEMIDE]
No. of mice protected (Mus musculus [1]): 0
Diuresis (Rattus norvegicus): 88 mL/kg
No. of mice protected (Mus musculus [4]): 0

logP [2]: 2.57
SMILES: O=[N+]([O-])/C=C(\NC1CCCCCCC1)NS(=O)(=O)c1cnccc1NC1CCCCCC1
No. of mice protected (Mus musculus [1]): 1
No. of mice protected (Mus musculus [3]): 4
Diuresis (Rattus norvegicus): 23 mL/kg

logD [5]: -0.482
SMILES: CCNc1ccncc1S(=O)(=O)N/C(=C/[N+](=O)[O-])NC(C)C

logP [2]: 2.86
SMILES: O=[N+]([O-])/C=C(\NC1CCCCCCC1)NS(=O)(=O)c1cnccc1NC1CCCCCCC1
No. of mice protected (Mus musculus [1]): 0
No. of mice protected (Mus musculus [3]): 3
Diuresis (Rattus norvegicus): 22 mL/kg

logP [2]: 2.59
SMILES: O=[N+]([O-])/C=C(\NC1CCCCCC1)NS(=O)(=O)c1cnccc1NC1CCCCCCC1
No. of mice protected (Mus musculus [1]): 2
Diuresis (Rattus norvegicus): 20 mL/kg
No. of mice protected (Mus musculus [4]): 5

logP [2]: 1.97
SMILES: O=[N+]([O-])/C=C(\NC1CCCCCC1)NS(=O)(=O)c1cnccc1NC1CCCCC1
No. of mice protected (Mus musculus [1]): 0
No. of mice protected (Mus musculus [3]): 5
Diuresis (Rattus norvegicus): 20 mL/kg

logD [5]: 0.538
SMILES: CC(C)N/C(=C\[N+](=O)[O-])NS(=O)(=O)c1cnccc1NC1CCCC1

logP [2]: 2.3
SMILES: O=[N+]([O-])/C=C(\NC1CCCCCC1)NS(=O)(=O)c1cnccc1NC1CCCCCC1
No. of mice protected (Mus musculus [1]): 1
Diuresis (Rattus norvegicus): 25 mL/kg
No. of mice protected (Mus musculus [4]): 5

logP [2]: 1.66
SMILES: Cc1cccc(Nc2ccncc2S(=O)(=O)N/C(=C/[N+](=O)[O-])NC2CCCCC2)c1
No. of mice protected (Mus musculus [1]): 1
Diuresis (Rattus norvegicus): 29 mL/kg
No. of mice protected (Mus musculus [4]): 2

SMILES: O=C1NC(=O)C(c2ccccc2)(c2ccccc2)N1 [PHENYTOIN]
ED50 (Mus musculus [6]): > 100 mg/kg
ED50 (Mus musculus [7]): > 100 mg/kg
ED50 (Mus musculus [8]): 9.51 mg/kg
ED50 (Mus musculus [9]): > 100 mg/kg
ED50 (Mus musculus [10]): > 100 mg/kg

logD [5]: 1.12
SMILES: Cc1cccc(Nc2ccncc2S(=O)(=O)N/C(=C/[N+](=O)[O-])NC(C)C)c1

SMILES: O=S(=O)(NC(=S)NC1CCCCC1)c1cnccc1NC1CCCCCCC1
ED50 (Mus musculus [11]): > 100 mg/kg
ED50 (Mus musculus [12]): 1.19 mg/kg
ED50 (Mus musculus [13]): > 100 mg/kg
ED50 (Mus musculus [14]): > 100 mg/kg
ED50 (Mus musculus [15]): > 100 mg/kg
TD50 at 4 h [16]: 147 mg/kg

SMILES: O=[N+]([O-])/C=C(\NC1CCCCC1)NS(=O)(=O)c1cnccc1NC1CCCCCCC1
TD50 at 3 h [17]: 114 mg/kg
No. of mice protected (Mus musculus [1]): 1
ED50 (Mus musculus [18]): > 100 mg/kg
ED50 (Mus musculus [19]): > 100 mg/kg
logP [2]: 2.31
No. of mice protected (Mus musculus [3]): 7
ED50 (Mus musculus [20]): > 100 mg/kg
ED50 (Mus musculus [21]): 8.25 mg/kg
ED50 (Mus musculus [22]): > 100 mg/kg
Diuresis (Rattus norvegicus): 22 mL/kg
